Test results as given in ChEMBL document CHEMBL4689842, “EUbOPEN Chemogenomics Library wave 1” (2021).

Test system: HEK-293T
Experiment: Multiplex assay against HEK293T;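 as to Population Tubulin-Different-Phenotype (%): share of the cells with healthy nuclei that show this phenotype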
Format: toxicity, cell-based
Settings: human
Summary of the method: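 Cells stained live at seeding with Hoechst33342, BioTracker Green Microtubule Cytoskeleton Dye, MitoTracker Red and Annexin V Alexa Fluor 680 were imaged on a CQ1 microscope at 37°C and 5% CO2 after compound addition. Their classification by CellPathfinder machine-learning gating ran from Hoechst high-intensity objects versus normal cells, to healthy, pyknosed or fragmented nuclei among normal cells, to mitotic or apoptotic among pyknosed cells. Tubulin, mitochondrial-mass and membrane-permeability phenotypes are per cents of healthy-nucleus cells.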

[1] = 12 h, 1 µM, compound concentration 1 uM, replicate 1
[2] = 12 h, 1 µM, compound concentration 1 uM, replicate 2
[3] = 12 h, 10 µM, compound concentration 10 uM, replicate 1
[4] = 12 h, 10 µM, compound concentration 10 uM, replicate 2
[5] = 24 h, 1 µM, compound concentration 1 uM, replicate 1
[6] = 24 h, 1 µM, compound concentration 1 uM, replicate 2
[7] = 24 h, 10 µM, compound concentration 10 uM, replicate 1
[8] = 24 h, 10 µM, compound concentration 10 uM, replicate 2
[9] = 48 h, 1 µM, compound concentration 1 uM, replicate 1
[10] = 48 h, 1 µM, compound concentration 1 uM, replicate 2
[11] = 48 h, 10 µM, compound concentration 10 uM, replicate 1
[12] = 48 h, 10 µM, compound concentration 10 uM, replicate 2

Cl.Cl.Nc1ncnc2c1c(-c1cccc(OCc3ccccc3)c1)cn2[C@H]1C[C@@H](CN2CCC2)C1
Population Apoptotic (%) [1]: 69%
Population Fragmented Nuclei (%) [1]: 13%
Population Healthy Nuclei (%) [1]: 17%
Population Hoechst High Intensity Objects (%) [1]: 24%
Population Membrane Permeable-Phenotype (%) [1]: 5%
Population Mitochondria Different-Phenotype (%) [1]: 94%
Population Mitotic Cells (%) [1]: 30%
Population Normal (%) [1]: 75%
Population Pyknosed Nuclei (%) [1]: 68%
Population Tubulin-Different-Phenotype (%) [1]: 88%
Total Cell Count [1]: 270
Population Apoptotic (%) [2]: 56%
Population Fragmented Nuclei (%) [2]: 5%
Population Healthy Nuclei (%) [2]: 23%
Population Hoechst High Intensity Objects (%) [2]: 10%
Population Membrane Permeable-Phenotype (%) [2]: 2%
Population Mitochondria Different-Phenotype (%) [2]: 97%
Population Mitotic Cells (%) [2]: 43%
Population Normal (%) [2]: 89%
Population Pyknosed Nuclei (%) [2]: 71%
Population Tubulin-Different-Phenotype (%) [2]: 97%
Total Cell Count [2]: 199
Population Fragmented Nuclei (%) [3]: 18%
Population Healthy Nuclei (%) [3]: 12%
Population Hoechst High Intensity Objects (%) [3]: 20%
Population Membrane Permeable-Phenotype (%) [3]: 3%
Population Mitochondria Different-Phenotype (%) [3]: 100%
Population Normal (%) [3]: 79%
Population Pyknosed Nuclei (%) [3]: 69%
Population Tubulin-Different-Phenotype (%) [3]: 84%
Total Cell Count [3]: 264
Population Apoptotic (%) [4]: 95%
Population Fragmented Nuclei (%) [4]: 21%
Population Healthy Nuclei (%) [4]: 6%
Population Hoechst High Intensity Objects (%) [4]: 23%
Population Membrane Permeable-Phenotype (%) [4]: 9%
Population Mitochondria Different-Phenotype (%) [4]: 81%
Population Mitotic Cells (%) [4]: 4%
Population Normal (%) [4]: 77%
Population Pyknosed Nuclei (%) [4]: 71%
Population Tubulin-Different-Phenotype (%) [4]: 54%
Total Cell Count [4]: 213
Population Apoptotic (%) [5]: 70%
Population Fragmented Nuclei (%) [5]: 14%
Population Healthy Nuclei (%) [5]: 18%
Population Hoechst High Intensity Objects (%) [5]: 25%
Population Membrane Permeable-Phenotype (%) [5]: 0%
Population Mitochondria Different-Phenotype (%) [5]: 100%
Population Mitotic Cells (%) [5]: 29%
Population Normal (%) [5]: 75%
Population Pyknosed Nuclei (%) [5]: 67%
Total Cell Count [5]: 260
Population Apoptotic (%) [6]: 67%
Population Fragmented Nuclei (%) [6]: 7%
Population Healthy Nuclei (%) [6]: 43%
Population Hoechst High Intensity Objects (%) [6]: 5%
Population Membrane Permeable-Phenotype (%) [6]: 4%
Population Mitochondria Different-Phenotype (%) [6]: 93%
Population Mitotic Cells (%) [6]: 32%
Population Normal (%) [6]: 94%
Population Pyknosed Nuclei (%) [6]: 49%
Population Tubulin-Different-Phenotype (%) [6]: 91%
Total Cell Count [6]: 213
Population Apoptotic (%) [7]: 92%
Population Fragmented Nuclei (%) [7]: 17%
Population Healthy Nuclei (%) [7]: 9%
Population Hoechst High Intensity Objects (%) [7]: 22%
Population Membrane Permeable-Phenotype (%) [7]: 0%
Population Mitochondria Different-Phenotype (%) [7]: 100%
Population Mitotic Cells (%) [7]: 7%
Population Normal (%) [7]: 77%
Population Pyknosed Nuclei (%) [7]: 73%
Population Tubulin-Different-Phenotype (%) [7]: 80%
Total Cell Count [7]: 278
Population Apoptotic (%) [8]: 100%
Population Fragmented Nuclei (%) [8]: 23%
Population Healthy Nuclei (%) [8]: 11%
Population Hoechst High Intensity Objects (%) [8]: 26%
Population Membrane Permeable-Phenotype (%) [8]: 5%
Population Mitochondria Different-Phenotype (%) [8]: 89%
Population Mitotic Cells (%) [8]: 0%
Population Normal (%) [8]: 73%
Population Pyknosed Nuclei (%) [8]: 64%
Population Tubulin-Different-Phenotype (%) [8]: 68%
Total Cell Count [8]: 227
Population Apoptotic (%) [9]: 74%
Population Fragmented Nuclei (%) [9]: 20%
Population Healthy Nuclei (%) [9]: 21%
Population Hoechst High Intensity Objects (%) [9]: 30%
Population Membrane Permeable-Phenotype (%) [9]: 0%
Population Mitochondria Different-Phenotype (%) [9]: 97%
Population Mitotic Cells (%) [9]: 25%
Population Normal (%) [9]: 70%
Population Pyknosed Nuclei (%) [9]: 57%
Population Tubulin-Different-Phenotype (%) [9]: 78%
Total Cell Count [9]: 250
Population Apoptotic (%) [10]: 64%
Population Fragmented Nuclei (%) [10]: 6%
Population Healthy Nuclei (%) [10]: 71%
Population Hoechst High Intensity Objects (%) [10]: 11%
Population Membrane Permeable-Phenotype (%) [10]: 1%
Population Mitochondria Different-Phenotype (%) [10]: 87%
Population Mitotic Cells (%) [10]: 35%
Population Normal (%) [10]: 88%
Population Pyknosed Nuclei (%) [10]: 22%
Population Tubulin-Different-Phenotype (%) [10]: 93%
Total Cell Count [10]: 263
Population Apoptotic (%) [11]: 93%
Population Fragmented Nuclei (%) [11]: 25%
Population Healthy Nuclei (%) [11]: 1%
Population Hoechst High Intensity Objects (%) [11]: 19%
Population Membrane Permeable-Phenotype (%) [11]: 0%
Population Mitochondria Different-Phenotype (%) [11]: 100%
Population Mitotic Cells (%) [11]: 6%
Population Normal (%) [11]: 80%
Population Pyknosed Nuclei (%) [11]: 73%
Population Tubulin-Different-Phenotype (%) [11]: 33%
Total Cell Count [11]: 315
Population Apoptotic (%) [12]: 98%
Population Fragmented Nuclei (%) [12]: 34%
Population Healthy Nuclei (%) [12]: 17%
Population Hoechst High Intensity Objects (%) [12]: 12%
Population Mitotic Cells (%) [12]: 1%
Population Normal (%) [12]: 87%
Population Pyknosed Nuclei (%) [12]: 48%
Population Tubulin-Different-Phenotype (%) [12]: 88%
Total Cell Count [12]: 234
